Assay outcomes deposited in PubChem BioAssay by several laboratories.
hERG rescue – compounds protecting human hERG from proarrhythmic drug block; actives 0.51% (n = 310,000); activation (rescue from dofetilide block), less the hit threshold, % at 10 µM; CHO-hERG, FluxOR thallium flux, dofetilide IC70 present;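 active = activation above the mean of controls blocked by dofetilide plus 5 SD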;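 also: thallium influx through hERG after potassium depolarization seen as dye fluorescence rise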
KCC2 mod – KCC2 (human) Cl- transport modulation; Q9H2X9; KCC2 cells, thallium flux FluoZin-2 fluorescence; B-score of Tl+ flux slope (higher = more flux/activation; lower = inhibition) at 10 µM; actives 2.2% (n = 190,000); AID 1456;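 active = thallium flux slope and its plate-corrected score both differing from the plate sample mean at a set confidence after two filtering rounds, in either direction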;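 also: slope of fluorescence scaled to starting intensity during 10 to 20 s after thallium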
KCNK3 block – human KCNK3 channel inhibition, primary screen; CHO-KCNK3 thallium flux, FluxOR fluorescence; stronger effect = lower value; actives 0.84% (n = 340,000); B-score at 10 µM; AID 602410; O14649;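 active = B-score under library mean minus 4 SD, starting fluorescence ratio at most library mean plus 5 SD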;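 also: more negative B-score means stronger inhibition of thallium flux through KCNK3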
KCNQ1 inh – blocks the human KCNQ1 potassium channel; P51787; CHO-K1 KCNQ1, FluxOR thallium flux fluorescence; stronger effect = higher value; B-score at 10 µM; actives 1.3% (n = 310,000);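 active = compounds whose thallium flux B-score, printed positive for inhibition, exceeds three library SD while starting fluorescence stays within three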;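 also: channel opened by potassium depolarization with thallium stimulus after 20 min compound exposure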
KCNQ1 act – human KCNQ1 channel potentiation or activation | P51787 | CHO-K1 KCNQ1, thallium flux FluxOR fluorescence; stronger effect = higher value | B-score at 10 µM | actives 0.35% (n = 310,000) | AID 2648;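 active = fluorescence ratio B-score, a plate-corrected score, at least three library SD, with initial intensity B-score within 5 SD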
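Material: CHO-K1 cells stably expressing KCNQ1. Medium: assay buffer for compound exposure, DMSO matched across wells. Reagent: K+/Tl+ depolarizing stimulus. Compound dosing: single-concentration screen. Times: 37 °C overnight plating, 90-min dark dye load, 20-min compound pretreatment. Technique: FluxOR Tl+ flux fluorescence.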
KCNK9 inh – inhibitors of human KCNK9 two-pore domain potassium channel; actives 1.2% (n = 310,000); B-score at 10 µM; AID 488922; HEK293 KCNK9, FluxOR thallium flux fluorescence; stronger effect = lower value;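 active = ratio B-score over 3 SD below the library mean, with starting fluorescence within 5 SD of its mean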;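 also: negative B-score means less thallium flux so channel inhibition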
KCNK9 block conf – confirmation of human KCNK9 potassium channel inhibitors; shares compounds with KCNK9 inh; HEK293 KCNK9 cells, FluxOR thallium flux fluorescence; inhibition, % at 10 µM; actives 43% (n = 4,900);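 active = thallium signal inhibited by more than 5 SD of the compound-free buffer control wells, on both duplicate plates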
Kir21 sel – selectivity of KCNK9 modulators against mouse Kir2.1; shares compounds with KCNK9 inh; Kir2.1 cells, FluxOR thallium flux fluorescence; inhibition, % at 10 µM; actives 4% (n = 4,900); AID 492993;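 active = thallium signal drop more than 5 SD beyond the mean of the no-compound control wells, seen in both duplicate plates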;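 also: signal is fluorescence rise after thallium addition divided by baseline fluorescence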
KCNK9 uninduced – second counter-screen for KCNK9 modulators: effect in non-induced cells. shares compounds with KCNK9 inh. non-induced KCNK9-HEK293, FluxOR thallium flux. inhibition, % at 10 µM. actives 40% (n = 4,900). AID 492997;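 active = thallium signal drop beyond 5 SD of the untreated control mean, on both duplicate plates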
Hits are given with their value. Compounds with a hit are over-represented: about 4.1% of the library has one in this group of screens.

What do the screens show for `COc1ccc(CCC(=O)N2CCN(c3cccc(C)c3C)CC2)cc1`?
hERG rescue: inactive; KCNK3 block: inactive; KCNQ1 inh: inactive; KCNQ1 act: inactive; KCNK9 inh: inactive; KCNK9 block conf: inactive; Kir21 sel: inactive; KCNK9 uninduced: inactive

How did CCCCN(C)C(=O)CSc1nc(NCc2ccc(OC)cc2)c2ccccc2n1 do in these assays?
hERG rescue: inactive; KCC2 mod: inactive; KCNK3 block: inactive; KCNQ1 inh: inactive; KCNQ1 act: inactive; KCNK9 inh: inactive; KCNK9 block conf: inactive; Kir21 sel: inactive; KCNK9 uninduced: inactive

Results for Cc1cccc(C2Nc3ccccc3C(=O)N2CCc2ccccc2)n1 (stereo not drawn) ?
hERG rescue: inactive; KCNK3 block: inactive; KCNQ1 inh: inactive; KCNQ1 act: inactive; KCNK9 inh: inactive

What do the screens show for `O=C(COc1cccnc1[N+](=O)[O-])c1ccc(Cl)s1`?
hERG rescue: inactive; KCC2 mod: inactive; KCNK3 block: inactive; KCNQ1 inh: inactive; KCNQ1 act: inactive; KCNK9 inh: inactive

What do the screens show for `CCOc1ccccc1NC(=O)N1CCC(C(=O)c2ccc(F)cc2)CC1`?
hERG rescue: inactive; KCC2 mod: inactive; KCNK3 block: inactive; KCNQ1 inh: inactive; KCNQ1 act: inactive; KCNK9 inh: -10; KCNK9 block conf: 41.5%; Kir21 sel: inactive; KCNK9 uninduced: 36.5%

What do the screens show for `O=C(CSC1=NNC(c2ccccn2)S1)Nc1ccc(C(F)(F)F)cc1` (stereo not drawn)?
hERG rescue: inactive; KCC2 mod: inactive; KCNK3 block: inactive; KCNQ1 inh: inactive; KCNQ1 act: inactive; KCNK9 inh: inactive

Results for CCc1ccc(/C=C2\SC(=S)N(CCCC(=O)Nc3ccc(C(=O)O)cc3)C2=O)cc1 ?
hERG rescue: inactive; KCNK3 block: inactive; KCNQ1 inh: inactive; KCNQ1 act: inactive; KCNK9 inh: inactive; KCNK9 block conf: inactive; Kir21 sel: inactive; KCNK9 uninduced: inactive

Results for c1ccc2c(c1)ncn2CCCOc1ccc2c(c1)CCC2 ?
hERG rescue: inactive; KCNK3 block: inactive; KCNQ1 inh: inactive; KCNQ1 act: inactive; KCNK9 inh: inactive; KCNK9 block conf: inactive; Kir21 sel: inactive; KCNK9 uninduced: inactive

Results for CCCn1nc(NC(=O)c2cccs2)c2cc3cc(OC)ccc3nc21 ?
hERG rescue: inactive; KCNK3 block: inactive; KCNQ1 inh: inactive; KCNQ1 act: inactive; KCNK9 inh: -10; KCNK9 block conf: inactive; Kir21 sel: inactive; KCNK9 uninduced: inactive

What do the screens show for `Cc1cc(C(=O)OCC(=O)NC(C)c2ccc(F)cc2)c(C)o1` (stereo not drawn)?
KCNK3 block: inactive

What do the screens show for `Cn1c(SCc2ccc(Cl)cc2Cl)nc(C(F)(F)F)cc1=O`?
hERG rescue: inactive; KCC2 mod: inactive; KCNK3 block: inactive; KCNQ1 inh: inactive; KCNQ1 act: inactive; KCNK9 inh: inactive

What do the screens show for `CCOc1ccc(CN(C)CC(=O)Nc2cc(C)c(C)cc2[N+](=O)[O-])cc1`?
hERG rescue: inactive; KCNK3 block: inactive; KCNQ1 inh: inactive; KCNQ1 act: inactive; KCNK9 inh: inactive; KCNK9 block conf: inactive; Kir21 sel: inactive; KCNK9 uninduced: inactive

Results for O=C(Cn1c2c(c(-c3ccccc3)cc1=O)CCCC2)N1CCCCCC1 ?
hERG rescue: inactive; KCC2 mod: inactive; KCNK3 block: inactive; KCNQ1 inh: inactive; KCNQ1 act: inactive; KCNK9 inh: inactive; KCNK9 block conf: inactive; Kir21 sel: inactive; KCNK9 uninduced: 32%

Results for CSCc1ccc(C(=O)N2CCCC(Nc3ccc4c(c3)OCCO4)C2)o1 (stereo not drawn) ?
hERG rescue: inactive; KCNK3 block: inactive; KCNQ1 inh: inactive; KCNQ1 act: inactive; KCNK9 inh: inactive; KCNK9 block conf: inactive; Kir21 sel: inactive; KCNK9 uninduced: inactive

What do the screens show for `COC(=O)C(C)(C)c1cccnc1C#N`?
KCNK3 block: inactive

How did COc1ccc(NC(=O)c2ccco2)c(OC)c1 do in these assays?
hERG rescue: inactive; KCC2 mod: inactive; KCNK3 block: inactive; KCNQ1 inh: inactive; KCNQ1 act: inactive; KCNK9 inh: inactive

Results for O=C(Nc1ccc2c(c1)N(S(=O)(=O)c1cccs1)CCC2)c1c(F)cccc1Cl ?
hERG rescue: inactive; KCNK3 block: inactive; KCNQ1 inh: inactive; KCNQ1 act: inactive; KCNK9 inh: -11; KCNK9 block conf: inactive; Kir21 sel: inactive; KCNK9 uninduced: 36%

How did O=C(CSCc1ccc(Cl)cc1)NCCSCc1ccco1 do in these assays?
hERG rescue: inactive; KCC2 mod: inactive; KCNK3 block: inactive; KCNQ1 inh: inactive; KCNQ1 act: inactive; KCNK9 inh: inactive; KCNK9 block conf: inactive; Kir21 sel: inactive; KCNK9 uninduced: inactive

Results for Cc1ccc(-n2nc(C)c3c(=O)[nH]c(C(F)(F)F)nc32)cc1 ?
hERG rescue: inactive; KCC2 mod: inactive; KCNQ1 inh: inactive; KCNQ1 act: inactive; KCNK9 inh: inactive

How did C=CCn1c(SCC(=O)N2CCCC2)nc2scc(-c3cccs3)c2c1=O do in these assays?
hERG rescue: inactive; KCNK3 block: inactive; KCNQ1 inh: inactive; KCNQ1 act: inactive; KCNK9 inh: inactive

How did COc1cc(C)ccc1N(CCCN1C(=O)c2cccc3cccc(c23)C1=O)C(=O)c1cccs1 do in these assays?
hERG rescue: inactive; KCC2 mod: inactive; KCNK3 block: inactive; KCNQ1 inh: inactive; KCNQ1 act: inactive; KCNK9 inh: -14; KCNK9 block conf: 80%; Kir21 sel: inactive; KCNK9 uninduced: 34%

What do the screens show for `N#Cc1c(Nc2ccc(Cl)cc2)s[nH]c1=O`?
hERG rescue: inactive; KCC2 mod: inactive; KCNK3 block: inactive; KCNQ1 inh: inactive; KCNQ1 act: inactive; KCNK9 inh: inactive; KCNK9 block conf: inactive; Kir21 sel: inactive; KCNK9 uninduced: inactive

Results for COc1ccc([N+](=O)[O-])cc1NCC(=O)Nc1cc(S(=O)(=O)N2CCCCC2)ccc1C ?
KCNK3 block: inactive

How did Cn1c(SCc2cccc([N+](=O)[O-])c2)nc2ccccc2c1=O do in these assays?
KCNK3 block: inactive
